What was measured:
Felis catus = organism: Felis catus; assay: Inotropic activity in cat papillary muscle at 10e-5 M expressed as percent of control; assay type: functional
Method in brief: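 Isolated-tissue bath preparation with contractions recorded on a polygraph. Compounds were dissolved in DMSO and added cumulatively, each concentration being allowed to produce its maximal response before the next higher one was added.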

Canis familiaris = assay: Tested in anesthetized dog for its inotropic activity after intravenous administration; assay type: functional; details: Canis lupus familiaris
Method in brief: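 Mongrel dogs of either sex (7-14 kg), anesthetized with sodium pentobarbital (35 mg/kg iv). Dosing was via a femoral vein cannula. Contractility was measured by a Walton-Brodie strain-gauge arch on the right ventricle (tension 50 g); heart rate by cardiometer; lead II ECG. Doses of 0.01 to 8.0 mg/kg iv were given in increasing steps at 5-min intervals. Peak responses are reported as mean ± SEM (n = 4) or mean ± range (n = 2).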

Structure (SMILES)	Inotropic activity (% of control) (Felis catus)	ED50 (Canis familiaris)
COc1ccc(-c2nc3cc[nH]cc-3n2)c(OC)c1	158%	0.3 mg/kg
COc1ccc(-c2cn3cccnc3n2)c(OC)c1	136%	
COc1cc(SC)ccc1-c1cn2ccncc2n1	140%	0.5 mg/kg
COc1ccc(-c2cn3ccccc3n2)c(OC)c1	98%	
COc1ccc(-c2cn3ncccc3n2)c(OC)c1	115%	
COc1ccc(-c2cn3nccnc3n2)c(OC)c1	130%	
COc1ccc(-c2cn3cnccc3n2)c(OC)c1	114%	
COc1cc(S(C)(=O)=O)ccc1-c1cn2ccncc2n1	180%	0.02 mg/kg
COc1cc(SC)ccc1-c1nc2cc[nH]cc-2n1	143%	0.2 mg/kg
COc1cc([S+](C)[O-])ccc1-c1cn2ccncc2n1 (stereo not drawn)	161%	0.1 mg/kg
COc1ccc(-c2cn3ccncc3n2)c(OC)c1	145%	0.7 mg/kg
COc1ccc(-c2nc3ccc[nH]c-3n2)c(OC)c1	146%	
COc1cc(S(C)(=O)=O)ccc1-c1nc2ccncc2[nH]1	176%	0.02 mg/kg
COc1cc([S+](C)[O-])ccc1-c1nc2cnccc2[nH]1 (stereo not drawn) [ISOMAZOLE]	172%	0.03 mg/kg
COc1cc([S+](C)[O-])ccc1-c1nc2cccnc2[nH]1 (stereo not drawn) [SULMAZOLE]	112%	
